Assay outcomes (PubChem BioAssay)
CYP2C9 inh – human CYP2C9 inhibition; P11712; CYP2C9 Supersomes, luciferin-H conversion, luminescence; inhibition, % at 5 µM; 96,000 tested, 20% active; AID 777;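 active means blocking of liver enzyme CYP2C9 beyond about 50% at 5 µM, limit read from the data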
Target sequence (P11712 whole entry, looked up): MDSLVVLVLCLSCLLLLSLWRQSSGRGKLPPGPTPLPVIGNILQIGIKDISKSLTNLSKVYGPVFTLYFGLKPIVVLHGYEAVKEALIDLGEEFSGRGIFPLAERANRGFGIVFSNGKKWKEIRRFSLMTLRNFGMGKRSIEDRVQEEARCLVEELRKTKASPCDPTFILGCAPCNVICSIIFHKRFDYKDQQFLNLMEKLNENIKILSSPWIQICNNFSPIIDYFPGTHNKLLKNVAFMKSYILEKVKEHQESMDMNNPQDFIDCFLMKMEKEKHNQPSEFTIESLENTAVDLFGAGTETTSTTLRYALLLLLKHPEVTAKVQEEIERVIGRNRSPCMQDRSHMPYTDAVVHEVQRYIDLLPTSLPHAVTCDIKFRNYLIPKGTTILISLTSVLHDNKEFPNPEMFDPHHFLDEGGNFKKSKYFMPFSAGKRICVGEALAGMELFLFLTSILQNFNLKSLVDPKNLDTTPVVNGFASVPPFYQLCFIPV
Cav32 inh – blocks human Cav3.2 T-type calcium channel. O95180. Cav3.2-expressing cells, Fluo-4 calcium fluorescence FDSS; active compounds read low. B-score at 10 µM. 100,000 tested, 4% active. AID 449739;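 active means single-dose well whose peak fluorescence ratio is a statistical outlier from its plate by either plate-standardised score or position-corrected B-score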
CYP2C9 act – activators of human CYP2C9 | P11712 | recombinant CYP2C9, luciferin-H conversion, luminescence; active compounds read high; factor 1 = untreated enzyme, 0 = blocked | activation factor at 5 µM | 96,000 tested, 1.4% active | AID 1024;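 active means activation factor of 2 or more for CYP2C9 at a 5 µM dose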;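 further: 0 = sulfaphenazole-blocked wells and 1 = vehicle-only wells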
CYP2C19 inh – inhibitors of human CYP2C19; CYP2C19 Supersomes, luciferin-H EGE luminescence, 30 min; 96,000 tested, 21% active; inhibition, % at 5 µM; P33261;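 active means CYP2C19 inhibition above a set limit at 5 µM in the primary screen, cut at about 50% in these data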;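 further: plate controls were negative control wells for no effect and 2.5 mM tranylcypromine positive control for full effect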
CYP2C19 act – cytochrome P450 2C19 (human) activation. activation factor at 5 µM. recombinant CYP2C19, luciferin-H EGE luminescence; active compounds read high; 0 = fully inhibited enzyme, 1 = untreated enzyme. 96,000 tested, under 10 active. P33261;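 active means activation factor of at least 2 at 5 µM in the primary screen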;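 further: 0 = wells with 2.5 mM tranylcypromine and 1 = vehicle-only wells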
Rev-RRE block – disrupts HIV-1 Rev binding to RRE RNA; P05866; Rev peptide-RRE RNA binding, FRET; inhibition, % at 8 µM; 97,000 tested, 0.79% active;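 active means inhibition above the screen-wide mean plus 3 SD, cut at about 35% in these data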;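 further: 0% = median DMSO wells and 100% = median Neomycin B control wells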
Target sequence (P05866 whole entry, looked up): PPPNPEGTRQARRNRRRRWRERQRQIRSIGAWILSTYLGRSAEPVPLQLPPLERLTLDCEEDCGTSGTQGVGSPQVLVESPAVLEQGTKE
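System: Cy5-labelled duplex RRE RNA binding fluorescein-labelled HIV Rev peptide; Signal: fluorescein-to-Cy5 FRET, 480 nm excitation; Also added: labelled Rev peptide; Compound: one concentration, 8 µM nominal; Buffer or medium: HEPES pH 7.5 salt buffer with EDTA; Read-out: % inhibition of FRET ratio versus controls; Schedule: 5 min preincubation and 15 min binding, 25 °C.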
An asterisk follows results filed as active; . = no result shown. A selection: hits, their analogues and other compounds. The true share with any hit is near 27%.

SMILES | CYP2C9 inh | Cav32 inh | CYP2C9 act | CYP2C19 inh | CYP2C19 act | Rev-RRE block
COc1ccccc1NC(=O)CSc1nc2ccccc2cc1Cc1ccccc1 | 55* | -2.6 | 0.4 | 99* | 0 | 8
COc1ccc(NC(=O)c2c(-c3ccccc3Cl)noc2C)c(OC)c1 | 49 | -0.35 | 0.5 | 59* | 0.4 | .
O=c1[nH]c2c(cc1CNCCN1CCOCC1)c(-c1cccc(F)c1)nn2-c1ccccc1 | 20 | . | 0.8 | 4 | 1 | .
Cc1nc2sccn2c(=O)c1CCN1CCC(=C(c2ccccc2)c2ccc(F)cc2)CC1 | . | -4.2 | . | . | . | .
Cc1cccc(-c2nc(C#N)c(NC3CCCCC3)o2)c1 | 0 | 0.59 | 1 | -7 | 1.1 | 12
CC(C)(C)c1cccc(OCCCSc2ncccn2)c1 | 1 | -1 | 1 | -3 | 1 | 20
COc1ccc(/C=N/NC(=O)Cc2csc(Nc3cccc(C(F)(F)F)c3)n2)cc1C | . | -3.9* | . | . | . | 5
O=C(c1cc(-c2ccncc2)nc2ccccc12)N1CCN(c2ccccn2)CC1 | 85* | -2.1 | 0.1 | 39 | 0.6 | 7
CC1(C)CC(=O)C(/C=N/n2cnc3ccccc3c2=O)=C(O)C1 | -1 | 0.49 | 1 | -5 | 1 | 4
CCOC(=O)Nc1ccc(S(=O)(=O)NCc2ccccc2)cc1 | 7 | 2.1 | 0.9 | 19 | 0.8 | -1
c1nc(N2CCNCC2)c2sc3nc(N4CCOCC4)c4c(c3c2n1)CCC4 | 30 | . | 0.7 | 15 | 0.8 | .
O=C(CC1Oc2ccccc2NC1=O)NCc1ccccc1 (configuration not stated) | -100 | -0.44 | 2* | 66* | 0.3 | 13
Cc1oc(-c2ccc(Cl)cc2)nc1CS(=O)CC(=O)NCCCN(C)C1CCCCC1 (configuration not stated) | 0 | -0.79 | 1 | -8 | 1.1 | 4
S=c1[nH]c2cc(Cl)ccc2s1 | 17 | -2 | 0.8 | 7 | 0.9 | -1
COc1ccccc1OCCCn1c(=O)sc2ccccc21 | 74* | -2 | 0.3 | 100* | 0 | 12
COc1ccc(C(=O)/C=C/N2CCCCC2)cc1OC | -159 | 0.49 | 2.6* | 4 | 1 | .
C(#Cc1ccccc1)Cn1nnc2ccccc21 | 17 | -3.9 | 0.8 | 45 | 0.6 | 4
Clc1ccccc1OCc1nc(-c2ccc(Br)o2)no1 | 58* | -0.87 | 0.4 | 94* | 0.1 | 17
Cc1cc(C)c2c(c1)OC(O)(C(F)F)CC2=O (configuration not stated) | -43 | 0.76 | 1.4 | 88* | 0.1 | 4
Cc1ccc(C(=O)NNC(=O)C2CCN(c3nc(C)cc(C)n3)CC2)cc1 | -3 | 1.1 | 1 | -2 | 1 | 3
O=C(N/N=C\c1cn(-c2ccccc2)nc1-c1ccccc1)c1ccc(Br)o1 | 57* | . | 0.4 | 28 | 0.7 | -4
CCC(=O)N1CCN(c2ccc(Cl)cc2NC(=O)c2ccc(Br)o2)CC1 | . | -2.2 | . | . | . | 6
C=CCN1C(=O)S/C(=C\c2ccc(N3CCOCC3)cc2C)C1=O | 8 | -1.2 | 0.9 | 13 | 0.9 | 39*
O=C(CSc1ncnc2c1cnn2CCc1ccccc1)Nc1cccc(C(F)(F)F)c1 | 98* | -1.5 | 0 | 78* | 0.2 | 16
CCn1nnc(-c2ccccc2NC(=O)c2ccc(-n3cnnn3)cc2)n1 | 37 | -1.1 | 0.6 | -3 | 1 | 13
SMILES | CYP2C9 inh | Cav32 inh | CYP2C9 act | CYP2C19 inh | CYP2C19 act | Rev-RRE block
COc1ccccc1NC(=O)CN(Cc1ccco1)C(=O)c1ccc(-n2nc(C)cc2C)cc1 | 94* | -0.025 | 0.1 | 11 | 0.9 | 2
O=S(=O)(NCC(c1ccccc1)N1CCNCC1)c1ccc(Cl)cc1 (configuration not stated) | 5 | -1.1 | 0.9 | 60* | 0.4 | 6
Cc1nc(CNS(=O)(=O)c2cccc(F)c2)cs1 | 5 | 1.5 | 0.9 | 28 | 0.7 | 1
COc1ccc(NC(=O)C2CCN(C(=O)c3cccs3)CC2)cc1 | -20 | 0.15 | 1.2 | -6 | 1.1 | 7
COc1ccc(-c2c/c(=N\c3nc(-c4ccccc4)c(C)s3)c3ccccc3o2)cc1O | 93* | -0.033 | 0.1 | 28 | 0.7 | 12
CCC(Oc1ccccc1)C(=O)Nc1ccc(-c2nnc(-c3ccco3)o2)cc1 (configuration not stated) | 97* | . | 0 | 90* | 0.1 | 8
O=c1oc(/C=C/c2ccccc2)nc2sc3c(c12)CCC3 | 2 | -3 | 1 | -7 | 1.1 | 38*
N#Cc1nc(COc2ccccc2)oc1N1CCC(Cc2ccccc2)CC1 | 87* | -5.6* | 0.1 | 55* | 0.4 | 9
Cc1ccc(Cn2ccc(NC(=O)c3cc(C)on3)n2)cc1 | 62* | 0.66 | 0.4 | 70* | 0.3 | 3
COc1ccc(-n2nc3c(c2NC(=O)c2c(-c4ccccc4Cl)noc2C)CS(=O)(=O)C3)cc1 | 82* | . | 0.2 | 50 | 0.5 | 9
CC(C)(C)C1CCc2onc(C(=O)N3CCOCC3)c2C1 (configuration not stated) | -22 | 0.085 | 1.2 | 16 | 0.8 | .
Cc1cc(NCCCn2ccnc2)n2ncc(-c3ccc(Cl)cc3)c2n1 | 87* | 1.2 | 0.1 | 74* | 0.3 | 1
COc1cccc2cc(C(=O)C3=C(O)C(=O)N(Cc4ccco4)C3c3cccnc3)oc12 (configuration not stated) | 38 | -0.18 | 0.6 | -1 | 1 | 6
O=C(c1ccc2c(c1)OCO2)[C@@H]1[C@@H]2C(=O)N(C3CCCCC3)C(=O)[C@@H]2C2c3ccccc3C=CN21 (some centres not stated) | 76* | -1.7 | 0.2 | 58* | 0.4 | 8
COCCOC(=O)C1=C(C)NC(C)=C(C(=O)OC(C)C)C1c1cccc([N+](=O)[O-])c1 (configuration not stated) | . | -0.45 | . | . | . | .
Cn1c(NC(=O)C2c3ccccc3Oc3ccccc32)cc(=O)n(C)c1=O | 15 | 0.0068 | 0.9 | 23 | 0.8 | 3
Cc1ccc(SCC(=O)NC(C)(C)C)cc1 | 13 | 0.88 | 0.9 | 16 | 0.8 | 6
O=C(O)c1ccc2c(c1)C(=O)N(Cc1ccc3c(c1)OCO3)C2=O | 1 | 0.84 | 1 | 4 | 1 | 1
O=C(CCN1C(=O)c2ccccc2C1=O)Nc1ccccn1 | -22 | 0.23 | 1.2 | -16 | 1.2 | 2
CCOc1ccccc1C(=O)N1c2ccccc2Sc2ccccc21 | 98* | -5.6* | 0 | 87* | 0.1 | 7
Cc1nnc(SCC(=O)Nc2c(Cl)cccc2Cl)[nH]c1=O | 62* | 0.17 | 0.4 | -6 | 1.1 | 4
CC(C(=O)O)n1nc2ccccc2n1 (configuration not stated) | -4 | 0.59 | 1 | -6 | 1.1 | 2
CCn1ncc(C2=NOC(C(=O)Nc3cccnc3)C2)c1C (configuration not stated) | 18 | 0.011 | 0.8 | 10 | 0.9 | .
O=C(OCc1cc2ccccc2[nH]c1=O)c1ccccn1 | -3 | 0.8 | 1 | 12 | 0.9 | 1
CCOC(=O)c1c(-c2ccc(C)o2)csc1NC(=O)COC(=O)c1ccc(NC(N)=O)cc1 | 91* | 0.22 | 0.1 | 11 | 0.9 | 1
